We go through 16 molecules from paper PMC7115534 (Peptides, 2009).

≈ marks a conversion by molar mass, not a printed value. Read-outs that look alike come from different tables or passages of the source. Where a SMILES comes first, the peptide text is derived from it. The star is where a group is joined. Cbz = O=C(OCc1ccccc1)*; CH2F = FC*

In data set [1] the test system is Para-influenza-3 virus. Kind of data set: Antiviral activity in Vero cells, para-influenza-3. The following applies: read-out: EC50 Para-influenza-3 virus. In kind it is cell-based.
Data set [2] relates to Reovirus-1. Nature of the data set: Antiviral activity in Vero cells, reovirus-1. Format: cell-based. The following applies: read-out: EC50 Reovirus-1.
The test system of data set [3] is Sindbis virus. Kind of data set: Antiviral activity in Vero cells, Sindbis virus. In kind it is cell-based. Particulars: read-out: EC50 Sindbis virus.
For data set [4], the system named is Punta Toro virus. Nature of the data set: Antiviral activity in Vero cells, Punta Toro virus. In kind it is cell-based. The following applies: read-out: EC50 Punta Toro virus.
Data set [5] relates to Vero cells. The following applies: microscopic alteration of cell morphology.
Data set [6] deals with Influenza B. Kind of data set: Anti-influenza B activity in MDCK cells. Format: cell-based. Particulars: Influenza B virus.
In data set [7] the test system is MDCK cells. Particulars: microscopic alteration of cell morphology.
The nature of data set [8]: in vitro. The following applies: dog.
Data set [9] has as its system Clematis montana lectin (CML). Nature of the data set: Hemagglutination inhibition assay. In kind it is biochemical. The essentials: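 Sugars were serially diluted 2-fold and mixed with an equal volume of lectin at 8 hemagglutination units. After 30 min at room temperature, 2% rabbit erythrocyte suspension was added in U-bottom wells. Plates were read after 1 h. The endpoint was the minimum sugar concentration in the final mixture giving complete inhibition; lectin dilutions were made in 0.15 M NaCl.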

Data set [10] has as its system L929 cells. Kind of data set: Effect of carbohydrates and caspase inhibitors on CML-induced L929 cell death. Format: cell-based, murine. Particulars: 24 h; for effect of carbohydrate pre-incubation on CML-induced L929 cell death: 1 pM CML pre-incubated with sugar at 37 °C for 30 min, MTT; for effect of caspase inhibitor on CML-induced L929 apoptosis: 20 μM, 1 h prior to CML. The essentials:
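Murine L929 fibroblasts in DMEM with 10% FBS and nonessential amino acids at 37 °C, 5% CO2, were seeded at 1 × 10^5 cells/well for 24 h. Caspase inhibitors (pan-caspase z-VAD-fmk, caspase-3 z-DEVD-fmk, caspase-8 z-IETD-fmk; 20 μmol/l) were added 1 h before lectin, then cells were incubated 24 h. MTT was read at 490 nm as % growth inhibition versus control and blank; n = 5.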

For data set [11], the system named is HIV-1 (IIIB). Particulars: CEM cells; cited from earlier work.
Data set [12] has as its system HIV-2 (strain ROD). Particulars: CEM cells; cited from earlier work.
[13] abbreviates: read-out: Antiviral EC50 Influenza B MTS.
[14] abbreviates: read-out: Antiviral EC50 Influenza B Visual CPE Score.

A word on the EC50: it is the concentration that produces a half-maximal response. As to `Nc1ncnc2c1ncn2C[C@H](O)CO` [(S)-DHPA], the EC50 in data set [1], in data set [2], in data set [3] and in [4] was above 250 µM each time. The molecule also registered a Minimum cytotoxic concentration in [5] above 250 µM.

For the molecule `NC12CC3CC(CC(C3)C1)C2` [Amantadine], the EC50 in data set [6] (setting [13]) and in data set [6] (setting [14]) was above 1000 µM in each case. In data set [7], the “Cytotoxicity Minimum cytotoxic concentration” value was above 1000 µM. This molecule also displayed a CC50 in [8] above 1000 µM.

Consider `OC[C@H]1O[C@H](O[C@@H]2C(O)O[C@H](CO)[C@@H](O)[C@@H]2O)[C@@H](O)[C@@H](O)[C@@H]1O` (stereo partly drawn) [Man-a(1,2)-Man], for which, in data set [9], the “inhibition of CML agglutination of rabbit erythrocytes (in words)” value (from here on “inhibition”) was “slightly inhibitory”.

For `OC[C@H]1O[C@H](O[C@H]2[C@H](O)[C@@H](CO)OC(O)[C@H]2O)[C@@H](O)[C@@H](O)[C@@H]1O` (stereo partly drawn) [Man-a(1,3)-Man], the “inhibition” value in [9] was “slightly inhibitory”.

In the case of `OC[C@H]1O[C@H](OC[C@H]2OC(O)[C@@H](O)[C@@H](O[C@H]3O[C@H](CO)[C@@H](O)[C@H](O)[C@@H]3O)[C@@H]2O)[C@@H](O)[C@@H](O)[C@@H]1O` (stereo partly drawn) [Man-a(1,3:1,6)-mannotriose], the “Minimum inhibitory concentration (MIC)” value in data set [9] (complete inhibition of 8 hemagglutination units of CML, rabbit erythrocytes) was 2500 µM (≈ 1260 µg/mL). For the same molecule, the “effect of carbohydrate pre-incubation on CML-induced L929 cell death” value in data set [10] is given as “the cell inhibitory ratio was abruptly decreased”.

Take `OC[C@H]1O[C@H](OC[C@H]2OC(O)[C@@H](O)[C@@H](O)[C@@H]2O)[C@@H](O)[C@@H](O)[C@@H]1O` (stereo partly drawn) [Man-a(1,6)-Man]: the “inhibition” value in [9] is “slightly inhibitory”. Also, the “effect of carbohydrate pre-incubation on CML-induced L929 cell death” value in data set [10] is “slightly more effective inhibitor than Man-a(1,3:1,6)-mannotriose”.

In the case of `CCC(CC)O[C@@H]1C=C(C(=O)O)C[C@H](N)[C@H]1NC(C)=O` [Oseltamivir Carboxylate], the results for the EC50 in [6] (setting [13]) and in [6] (setting [14]) were 15 µM and 8 µM, respectively. Moreover, the “Cytotoxicity Minimum cytotoxic concentration” value in [7] is above 100 µM. The molecule also returned a CC50 in [8] above 100 µM.

Regarding `NC(=O)c1ncn([C@@H]2O[C@H](CO)[C@@H](O)[C@H]2O)n1` [Ribavirin], the concentration giving a half-maximal response (EC50) was 4.3 µM in data set [6] (setting [13]), 9 µM in [6] (setting [14]), 250 µM in [2] and above 250 µM in data set [3]. Besides, in [7], the “Cytotoxicity Minimum cytotoxic concentration” value is above 100 µM. The Minimum cytotoxic concentration in [5] was above 250 µM.

With `CC(N)C12CC3CC(CC(C3)C1)C2` (stereo not drawn) [Rimantadine], the EC50 in [6] (setting [13]) and in data set [6] (setting [14]) was above 200 µM each time. Moreover, the “Cytotoxicity Minimum cytotoxic concentration” value in data set [7] stood at 1000 µM. The CC50 in [8] is 525 µM.

Consider `COC(=O)CC[C@H](NC(=O)[C@H](CC(=O)OC)NC(=O)OCc1ccccc1)C(=O)N[C@H](C(=O)N[C@@H](CC(=O)OC)C(=O)CF)C(C)C` [z-DEVD-fmk], for which, in data set [10], the “effect of caspase inhibitor on CML-induced L929 apoptosis” value (“effect of caspase inhibitor” for short) is reported as “partially blocked apoptosis”.

Regarding `CC[C@H](C)[C@H](NC(=O)OCc1ccccc1)C(=O)N[C@@H](CCC(=O)OC)C(=O)N[C@H](C(=O)N[C@@H](CC(=O)OC)C(=O)CF)[C@@H](C)O` [z-IETD-fmk] (Cbz-IE(OMe)TD(OMe)-CH2F), the “effect of caspase inhibitor” value in data set [10] is listed as “partially blocked apoptosis”.

Turning to `COC(=O)C[C@H](NC(=O)[C@H](C)NC(=O)[C@@H](NC(=O)OCc1ccccc1)C(C)C)C(=O)CF` [z-VAD-fmk] (Cbz-Val-Ala-Asp(OMe)-CH2F), the “effect of caspase inhibitor” value in [10] was “partially blocked apoptosis”.

Take Galanthus nivalis agglutinin [GNA]: the “EC50 HIV-1” value in data set [11] is 0.92 µg/mL. The “EC50 HIV-2” value in data set [12] was 0.78 µg/mL.

On to Lycoris radiate agglutinin [LRA], for which the “EC50 HIV-1” value in data set [11] was 0.79 µg/mL. Besides, in data set [12], the “EC50 HIV-2” value was 0.59 µg/mL.

Consider Scilla campanulata agglutinin [SCA], for which the “EC50 HIV-1” value in [11] was 4.6 µg/mL. Also, the “EC50 HIV-2” value in data set [12] was 8 µg/mL.

As to thyroglobulin: a glycoprotein, in [9], the “inhibition” value is reported as “inhibited the agglutination”.
